Compound activity as filed in PubChem.
This excerpt belongs to a sample that is enriched for hits.
UPR CHOP act – activators of apoptotic arm of unfolded protein response (CHOP); CHO-CHOP luciferase reporter, UPR activation, luminescence; percent of tunicamycin response over DMSO baseline; activation, % at 10 µM; 0.34% of 330,000 active;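 active = at 10 µM dose, activation of 40% or more, normalized to positive control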;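 also: 100% = tunicamycin at 10 µg/mL and 0% = DMSO alone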
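Material: CHO-CHOP cells, stable luciferase reporter of PERK-eIF2a-CHOP signalling; quantity: 500 reporter cells seeded per well; buffer or medium: F12 medium containing 10% fetal bovine serum; compound: one dose, 10 µM in 0.5% DMSO; incubation: 6 h compound treatment, 37 °C; measured by: Steady-Glo luciferase luminescence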
697 NFkB inh – lowers PMA/ionomycin-induced NF-kB signal in 697 B cells. inhibition, % at 4 µM. 0.33% of 330,000 active. 697 B-cell NF-kB luciferase reporter, 16 h; in the data active = inhibition above about 35%
CHOP inhibitor – inhibitors of CHOP induction in ER stress response | CHO-K1 CHOP-promoter luciferase, tunicamycin-induced, 15-18 h | inhibition, % at 10 µM | 3.8% of 220,000 active;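 active = compounds that reduced the stress-induced luciferase reporter signal by more than about 70% of percent inhibition, limit read from the data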;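 also: 0% = tunicamycin plus vehicle and 100% = wells without tunicamycin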
Jurkat NFkB inh – lowers PMA/ionomycin-induced NF-kB signal in Jurkat cells. PMA/ionomycin-induced NF-kB luciferase reporter, luminescence. inhibition, % at 4 µM. 0.53% of 330,000 active. AID 435003; in the data active = inhibition above about 50%
XBP1 UPR activ – adaptive UPR (XBP1) activation. 0.33% of 330,000 active. AID 463104. CHO-XBP1 luciferase reporter, IRE1-XBP1 UPR activation, luminescence; percent of tunicamycin response, DMSO as zero. activation, % at 20 µM;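 active = versus positive control, 20 µM dose yields 30% or more activation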;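 also: 100% = tunicamycin at 10 µg/mL and 0% = DMSO only wells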
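Test system: CHO-XBP1 luciferase reporter cells | Buffer or medium: Serum-containing F12 medium, 10% FBS | Schedule: 6 h compound exposure at 37 °C, 5% CO2 | Detection: Steady-Glo luciferase glow luminescence, 10 min after reagent addition | Read-out basis: Activation, % of tunicamycin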
Jurkat NFkB conf – lowers PMA/ionomycin-induced NF-kB signal in Jurkat cells | shares compounds with Jurkat NFkB inh | Jurkat NF-kB luciferase, 16 h | inhibition, % at 4 µM | 27% of 2,700 active;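 active = inhibition reaching about 45% at 4 µM in either replicate, limit read from the data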;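 also: plate controls were PMA/ionomycin stimulated DMSO wells for no effect and unstimulated DMSO wells for full effect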
697 NFkB conf – inhibitors of the PMA/ionomycin-induced NF-kB reporter in 697 B cells, retest. shares compounds with 697 NFkB inh. 697 B-cell NF-kB luciferase, 16 h. inhibition, % at 4 µM. 35% of 2,000 active. AID 449746; in the data active = inhibition mostly above about 28%, no sharp cut-off; inactive = mostly below about 22%
* = called active by the depositor; i = inactive; · = no result given.

SMILES | UPR CHOP act | 697 NFkB inh | CHOP inhibitor | Jurkat NFkB inh | XBP1 UPR activ | Jurkat NFkB conf | 697 NFkB conf
CC1=Nc2cc(C(=O)NCC3CCCO3)ccc2Sc2ccc(C)cc21 (configuration not stated) | 3 | -37 | · | 49 | 8 | · | ·
CC(=C\c1ccccc1)/C=C1/SC(=S)N(CCC(=O)Nc2ccccn2)C1=O | 0 | 2 | 9 | -3 | -3 | · | ·
COc1ccc(-c2cc(-c3ccccc3O)[nH]n2)cc1 | 5 | -361 | -34 | -160 | -3 | -145 | -442
Cc1ccc2c(c1)COc1c3ccc(C(=O)O)cc3nn1-2 | -9 | 76* | · | 93* | -9 | 68* | 4
O=C(CSc1nc2ccccc2c(=O)[nH]1)Nc1ccc(S(=O)(=O)N2CCCC2)cc1 | -1 | 15 | -9 | -4 | -3 | · | ·
Cn1nc(C(C)(C)C)cc1C(=O)NCc1ccc(N2CCCC2=O)cc1 | 6 | 42* | 83* | 66* | -2 | 66* | 57*
CCOCCCNC(=O)c1ccc2c(c1)N=C(CC)c1cc(Br)ccc1S2 | 1 | -251 | -20 | 78* | 17 | 55* | 14
CC(C)C(c1nnnn1Cc1ccccc1)N(Cc1ccco1)Cc1cccs1 (configuration not stated) | -1 | 35* | 31 | -3 | -1 | · | 28*
O=C(CNC(=S)N(Cc1ccccc1)Cc1cccnc1)NC1CCCCC1 | 0 | 13 | 22 | 10 | -1 | · | ·
CC(C)Cn1c(N)c(C(=O)CSc2ccc3c(c2)OCCO3)c(=O)n(C)c1=O | 1 | 39* | · | 54* | 3 | 47 | -5
CCc1cccc(NC(=O)c2cnn(-c3ccccc3)c2C)c1 | 5 | -170 | · | -147 | -6 | · | ·
CCN(CC)S(=O)(=O)c1ccc(NC(=S)Nc2ccc(F)cc2)cc1 | -1 | -5 | · | 8 | 8 | · | ·
c1ccc2nc(-c3ccc4c(c3)OCO4)ccc2c1 | 1 | -203 | 34 | -157 | -1 | -84 | ·
O=c1c2ccccc2oc2ccc(-c3ccc4[nH]ccc4c3)cc12 | 7 | -218 | · | -172 | 6 | -90 | ·
O=C1C(Cl)=C(N2CCCCC2)C(=O)N1c1ccccc1Cl | -1 | 4 | 60 | -5 | -1 | · | ·
COc1ccc(-c2cn3cc(Cl)ccc3n2)cc1OC | 6 | -116 | · | -74 | 6 | · | ·
CCOC(=O)c1c(-c2ccc(C)cc2)csc1NC(=S)NC(=O)c1ccccc1 | 3 | -486 | 11 | 3 | 2 | · | 0
COc1ccc2c(c1)C(C)=CC(C)(C)N2C(=O)C(C)N1C(=O)c2ccccc2C1=O (configuration not stated) | -1 | -8 | 4 | -4 | -3 | · | ·
COc1cc(NC(=O)COc2cc(O)c3c(c2)OC(C)(C)CC3=O)cc(OC)c1OC | 6 | 59* | · | 58* | -1 | 76* | 48*
Cc1cc(-c2ccccc2)n2ncc(-c3ccccc3)c2n1 | -2 | i | 53 | -202 | -3 | -91 | i
Cc1ccnc(NC(=O)Nc2ccc3c(c2)N(C)C(=O)CS3)c1 | 1 | -338 | 3 | -77 | 0 | · | -227
Cc1ccc2nc(N/N=C/c3ccccc3C#N)nc(-c3ccccc3)c2c1 | 2 | -33 | 46 | 5 | 0 | · | ·
Cc1ccsc1CN(C)CC(=O)NCC(=O)Nc1ccc(F)cc1 | 2 | -5 | · | 0 | -3 | · | ·
Cc1ccccc1OCC(=O)N/N=C/c1cc2ccccc2nc1Cl | 0 | -13 | 32 | 10 | 2 | · | ·
Nc1nc(F)nc2c1ncn2[C@@H]1O[C@H](CO)[C@@H](O)[C@H]1O | -4 | 75* | · | 93* | -7 | 89* | 92*
SMILES | UPR CHOP act | 697 NFkB inh | CHOP inhibitor | Jurkat NFkB inh | XBP1 UPR activ | Jurkat NFkB conf | 697 NFkB conf
CC(C)OC(=O)c1sc2nc(-c3ccccc3)ccc2c1N | -1 | -276 | 83* | -290 | -1 | -8 | -81
O=C(N/C=C/c1ccccc1)c1ccccc1 | 5 | -196 | · | -176 | 6 | 15 | ·
C/C(=N\Nc1nc2c(s1)CCCC2)c1ccccc1 | 4 | -154 | 25 | -145 | 2 | · | ·
COc1ccc(CCNc2ncnc3c2oc2ccccc23)cc1OC | 5 | 47* | · | 62* | 2 | 57* | 54*
COc1ccc(CNc2ncc(-c3ccc(F)cc3)n2C)c2ccccc12 | -6 | 40* | · | 71* | -10 | 50* | 48*
Cn1c2c(c(=O)n(C)c1=O)C(C(F)(F)F)(C(F)(F)F)N=C(c1ccc(Cl)cc1)N2 | 15 | 97* | 77* | 71* | 8 | 86* | 8
CCOCCCNc1nc2c(C)cccn2c(=O)c1/C=C1\SC(=S)N(CC(C)C)C1=O | 1 | 21 | 33 | 1 | 2 | · | ·
COCCNc1nnc(SC(C)C(=O)Nc2ccc(-c3nc4ccc(C)cc4s3)cc2)s1 (configuration not stated) | 4 | -294 | 44 | -125 | 4 | · | -282
Cc1ccc(Cn2ncc3c(N4CCN(c5ccc(C)cc5)CC4)ncnc32)cc1 | 2 | 1 | 63 | 42 | -2 | · | ·
Nc1ccccc1C#Cc1ccccc1 | 3 | -255 | 14 | 55* | 6 | -80 | -76
CCC(=O)N/C(N)=N/c1nc2ccccc2o1 | 5 | -96 | -8 | -90 | 2 | · | ·
COc1ccc(OC)c(NC(=O)CSc2ccc(-c3ccco3)nn2)c1 | 0 | -18 | · | 45 | -4 | · | ·
O=C(c1cc(-c2ccc(Cl)cc2Cl)on1)N1CCCCCC1 | 2 | -180 | · | -162 | -7 | -132 | ·
Cc1ncc(N=Nc2ccccc2Cl)c(-c2ccccc2)n1 | 1 | 3 | -16 | 13 | -2 | · | ·
COc1cc(/C=N/O)ccc1OCc1ccc(C(=O)O)cc1 | -10 | 85* | 90* | 85* | -6 | 67* | 48*
Cc1cc(N2CCCCC2)n2ncc(-c3ccccc3)c2n1 | -7 | i | -61 | -185 | -4 | -63 | -418
Cc1ccc(NC(=O)c2cc3ccccc3o2)nc1 | -2 | -197 | · | -170 | -2 | -107 | ·
COc1ccccc1NC(=O)CSCc1ccc([N+](=O)[O-])cc1 | 0 | -5 | 10 | 12 | 4 | · | ·
c1ccc(-c2noc(-c3ccc4ccccc4c3)n2)cc1 | -5 | -354 | 54 | -100 | -8 | · | -359
Cc1c(C(=O)Nc2cnccn2)oc2ccccc12 | 3 | 8 | -2 | -4 | 3 | · | ·
